Source: ChEMBL document CHEMBL2029239, “Identification, design and biological evaluation of bisaryl quinolones targeting Plasmodium falciparum type II NADH:quinone oxidoreductase (PfNDH2)” (J Med Chem, 2012)

Columns and labels:
Plasmodium falciparum [1] = experiment: Antimalarial activity against blood stage forms of Plasmodium falciparum 3D7; type: functional, organism-based
[2] = Inhibition of Plasmodium falciparum recombinant NDH2 expressed in Escherichia coli F571 using decyclubiquinone as substrate at 1 min by spectrophotometry
Plasmodium falciparum [3] = experiment: Antimalarial activity against atoquinone-resistant Plasmodium falciparum TM90C2B; type: functional, organism-based
[4] = Inhibition of Plasmodium falciparum cytochrome b-c1 complex using decylubiquinol as substrate by spectrophotometry
Plasmodium falciparum [5] = experiment: Antimalarial activity against chloroquine-resistant Plasmodium falciparum W2; type: functional, organism-based
Plasmodium berghei [6] = experiment: Antimalarial activity against Plasmodium berghei infected in CD1 mouse assessed as decrease in parasitemia at 20 mg/kg, po administered using Na2CO3 vehicle measured on day 4 relative to control; type: functional; design: scale not given: the % may be the effect or the level left
In short: (§1)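 Peters' standard 4-day suppressive test in male CD-1 mice infected with Plasmodium berghei by intraperitoneal injection. Compound given orally at 20 mg/kg, with 5 mice per group. Read-out is % parasite clearance on day 4. Vehicles were SSV (often as suspensions), DET (fully dissolved) or sodium carbonate solution, as specified in each line.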

Plasmodium berghei [7] = experiment: Antimalarial activity against Plasmodium berghei infected in CD1 mouse assessed as decrease in parasitemia at 20 mg/kg, po administered using standard suspension vehicle measured on day 4 relative to control; type: functional; design: scale not given: the % may be the effect or the level left; in short: as §1
Plasmodium berghei [8] = experiment: Antimalarial activity against Plasmodium berghei infected in CD1 mouse assessed as decrease in parasitemia at 20 mg/kg, po administered using 5% DMSO and 5% EtOH in tetraglycol vehicle measured on day 4 relative to control; type: functional; design: scale not given: the % may be the effect or the level left; in short: as §1

Row | SMILES | IC50 (Plasmodium falciparum [1]) | IC50 [2] | IC50 (Plasmodium falciparum [3]) | other results
1 | Cc1c(-c2ccc(Cc3ccccc3)cc2)[nH]c2ccccc2c1=O | 0.107 µM | 0.0274 µM | 0.416 µM | 
2 | Cc1c(-c2cccc(Cc3ccc(OC(F)(F)F)cc3)c2)[nH]c2ccccc2c1=O | 0.026 µM | 0.05 µM | 0.065 µM | IC50 [4]: 0.219 µM
3 | Cc1c(-c2ccc(Cc3ccc(F)cc3)cc2)[nH]c2ccccc2c1=O | 0.083 µM | < 0.001 µM | 0.273 µM | IC50 [4]: 0.0255 µM
4 | COc1ccc(Cc2ccc(-c3[nH]c4ccccc4c(=O)c3C)cc2)cc1 | 0.037 µM | 0.113 µM | 0.577 µM | 
5 | Cc1c(-c2ccc(Cc3ccc(OC(F)(F)F)cc3)cc2)[nH]c2ccc(C(F)(F)F)cc2c1=O | 0.654 µM |  |  | 
6 | Cc1c(-c2ccc(Cc3ccc(OC(F)(F)F)cc3)cc2)[nH]c2cc(C(F)(F)F)ccc2c1=O | 0.212 µM |  |  | 
7 | COc1ccc2c(=O)c(C)c(-c3ccc(Cc4ccc(OC(F)(F)F)cc4)cc3)[nH]c2c1 | 0.008 µM |  |  | IC50 (Plasmodium falciparum [5]): 0.013 µM
8 | COc1cccc2c(=O)c(C)c(-c3ccc(Cc4ccc(OC(F)(F)F)cc4)cc3)[nH]c12 | 0.381 µM |  |  | 
9 | Cc1c(-c2cccc(Cc3ccc(OC(F)(F)F)cc3)c2)[nH]c2ccc(Cl)cc2c1=O | 0.0084 µM |  | 0.031 µM | 
10 | Cc1c(-c2cccc(Cc3ccc(OC(F)(F)F)cc3)c2)[nH]c2cc(Cl)ccc2c1=O | 0.034 µM |  | 0.094 µM | 
11 | Cc1c(-c2ccc(Cc3ccc(F)cc3)cc2)[nH]c2cc(Cl)ccc2c1=O |  | 0.196 µM |  | 
12 | Cc1c(-c2ccc(Cc3ccc(OC(F)(F)F)cc3)cc2F)[nH]c2cc(Cl)ccc2c1=O | 0.03 µM |  |  | 
13 | Cc1c(-c2ccc(Oc3ccc(Cl)cc3)cc2)[nH]c2ccccc2c1=O | 0.23 µM | 0.036 µM | 0.797 µM | 
14 | Cc1c(-c2ccc(Cc3ccc(OC(F)(F)F)cc3)cc2)[nH]c2ccc(O)cc2c1=O | 0.465 µM |  |  | 
15 | Cc1c(-c2ccc(Cc3ccc(OC(F)(F)F)cc3)cc2)[nH]c2cc(O)ccc2c1=O | 0.139 µM |  |  | 
16 | Cc1c(-c2ccc(Cc3ccc(OC(F)(F)F)cc3)cc2)[nH]c2c(O)cccc2c1=O | 0.819 µM |  |  | 
17 | CC(=O)Oc1cccc2c(=O)c(C)c(-c3ccc(Cc4ccc(OC(F)(F)F)cc4)cc3)[nH]c12 | 0.408 µM |  |  | 
18 | Cc1c(-c2ccc(Cc3ccc(OC(F)(F)F)cc3)cc2)[nH]c2ncccc2c1=O | 0.407 µM | 0.097 µM | 1.88 µM | 
19 | Cc1c(-c2ccc(Cc3ccc(OC(F)(F)F)cc3)cc2)[nH]c2cc(F)ccc2c1=O | 0.069 µM | 0.0121 µM | 0.191 µM | 
20 | Cc1c(-c2ccc(Cc3ccc(OC(F)(F)F)cc3)cc2)[nH]c2cc(F)c(F)cc2c1=O | 0.024 µM | 0.0309 µM | 0.207 µM | 
21 | Cc1c(-c2ccc(Cc3ccc(F)cc3)cc2)[nH]c2ncccc2c1=O | 0.506 µM |  |  | 
22 | O=c1cc(-c2ccc(Cc3ccc(OC(F)(F)F)cc3)cc2)[nH]c2ccccc12 | 0.048 µM | 0.0062 µM | 0.251 µM | IC50 (Plasmodium falciparum [5]): 0.036 µM; IC50 [4]: 0.0139 µM
23 | O=c1cc(-c2ccc(Cc3ccc(OC(F)(F)F)cc3)cc2)[nH]c2cc(F)c(F)cc12 | 0.016 µM |  | 0.626 µM | 

Row | SMILES | IC50 (Plasmodium falciparum [1]) | IC50 [2] | IC50 (Plasmodium falciparum [3]) | other results
24 | O=c1cc(-c2ccc(Cc3ccc(OC(F)(F)F)cc3)cc2)[nH]c2cc(Cl)c(Cl)cc12 | 0.028 µM | 0.173 µM |  | 
25 | COc1cc2[nH]c(-c3ccc(Cc4ccc(OC(F)(F)F)cc4)cc3)cc(=O)c2cc1F | 0.039 µM |  |  | 
26 | O=c1cc(-c2ccc(Cc3ccc(OC(F)(F)F)cc3)cc2)[nH]c2ccc(N3CCNCC3)cc12 | 0.43 µM |  |  | 
27 | O=c1cc(-c2ccc(Cc3ccc(OC(F)(F)F)cc3)cc2)[nH]c2cc(N3CCNCC3)ccc12 | 0.443 µM |  |  | 
28 | O=c1cc(-c2ccc(Cc3ccc(OC(F)(F)F)cc3)cc2)[nH]c2cc(O)c(F)cc12 | > 1 µM |  |  | 
29 | O=c1cc(-c2ccc(Cc3ccc(CO)cc3)cc2)[nH]c2ccccc12 | > 1 µM |  |  | 
30 | O=c1c(Cl)c(-c2ccc(Cc3ccc(OC(F)(F)F)cc3)cc2)[nH]c2ccccc12 | 0.019 µM | 0.137 µM | 0.328 µM | IC50 (Plasmodium falciparum [5]): 0.022 µM
31 | Cc1[nH]c2ccccc2c(=O)c1-c1ccc(Cc2ccc(OC(F)(F)F)cc2)cc1 | 0.036 µM | 0.492 µM |  | IC50 (Plasmodium falciparum [5]): 0.042 µM
32 | Cc1[nH]c2ccccc2c(=O)c1-c1ccc(Oc2ccc(OC(F)(F)F)cc2)cc1 | 0.01 µM | 0.19 µM |  | IC50 (Plasmodium falciparum [5]): 0.034 µM
33 | CCOC(=O)c1c(-c2ccc(Cc3ccc(OC(F)(F)F)cc3)cc2)[nH]c2ccccc2c1=O | 0.0396 µM | 0.268 µM | 1.4 µM | 
34 | CCOC(=O)c1c(-c2ccc(Cc3ccc(OC(F)(F)F)cc3)cc2)[nH]c2cc(Cl)ccc2c1=O | 0.026 µM |  | 0.092 µM | 
35 | O=c1c(CO)c(-c2ccc(Cc3ccc(OC(F)(F)F)cc3)cc2)[nH]c2cc(Cl)ccc12 | 0.063 µM |  | 0.33 µM | 
36 | CCOC(=O)Oc1c(C)c(-c2ccc(Cc3ccc(OC(F)(F)F)cc3)cc2)nc2ccccc12 | 0.027 µM |  | 0.0068 µM | 
37 | CCOC(=O)Oc1c(-c2ccc(Cc3ccc(OC(F)(F)F)cc3)cc2)c(C)nc2ccccc12 | 0.027 µM |  | 0.224 µM | 
38 | CCOC(=O)Oc1c(C)c(-c2ccc(Oc3ccc(OC(F)(F)F)cc3)cc2)nc2ccccc12 | 0.06 µM |  | 0.406 µM | 
39 | Cc1c(-c2ccc(Cc3ccc(OC(F)(F)F)cc3)cc2)n(O)c2ccccc2c1=O | 0.022 µM | 0.0552 µM | 0.217 µM | IC50 (Plasmodium falciparum [5]): 0.008 µM
40 | Cc1c(-c2ccc(Cc3ccc(OC(F)(F)F)cc3)cc2)n(O)c2cc(Cl)ccc2c1=O | 0.149 µM |  | > 1 µM | 
41 | Cc1c(-c2ccc(Cc3ccc(OC(F)(F)F)cc3)cc2)c(=O)c2ccccc2n1O | 0.175 µM | 0.0135 µM | 0.67 µM | 
42 | O=c1cc(-c2ccc(Cc3ccc(OC(F)(F)F)cc3)cc2)n(O)c2ccccc12 | 0.263 µM | 0.071 µM | 0.403 µM | 
43 | Cc1c(-c2ccc(Oc3ccc(OC(F)(F)F)cc3)cc2)n(O)c2ccccc2c1=O | 0.035 µM | 0.108 µM | 0.566 µM | 
44 | Cc1c(-c2ccc(Cc3ccc(OC(F)(F)F)cc3)cc2)nc2cc(Cl)ccc2c1OP(=O)(O)O |  |  |  | Activity (Plasmodium berghei [6]): 100%
45 | Cc1c(-c2ccc(Cc3ccc(OC(F)(F)F)cc3)cc2)nc2cc(Cl)ccc2c1OC(=O)N1CCOCC1 |  |  |  | Activity (Plasmodium berghei [6]): 100%
46 | O=C1C(O)=C([C@H]2CC[C@H](c3ccc(Cl)cc3)CC2)C(=O)c2ccccc21 [ATOVAQUONE] |  |  |  | Activity (Plasmodium berghei [7]): 100%; Activity (Plasmodium berghei [8]): 100%

Now from value to compound, other results behind:

Row | IC50 (Plasmodium falciparum [1]) | SMILES | IC50 [2] | IC50 (Plasmodium falciparum [3]) | other results
47 | > 1 µM | COc1ccc(-c2cc(=O)c3ccccc3[nH]2)cc1 |  |  | 
48 | 0.091 µM | O=c1c(-c2ccc(Oc3ccc(OC(F)(F)F)cc3)cc2)c(CO)[nH]c2ccccc12 | > 56 µM |  | 
49 | 0.752 µM | Cc1c(-c2ccc(C(F)(F)F)cc2)[nH]c2ccccc2c1=O | 0.0885 µM |  | 
50 | > 1 µM | Cc1c(-c2ccc(OC(F)(F)F)cc2)[nH]c2ccccc2c1=O |  |  | 
51 | > 1 µM | Cc1c(-c2ccc(C(F)(F)F)cc2)[nH]c2ncccc2c1=O |  |  | 
52 | > 1 µM | Cc1c(-c2ccc(OC(F)(F)F)cc2)[nH]c2ncccc2c1=O |  |  | 
53 | > 1 µM | COc1ccc(-c2[nH]c3ncccc3c(=O)c2C)cc1 |  |  | 
54 | > 1 µM | Cc1c(-c2ccc(Br)cc2)[nH]c2ncccc2c1=O |  |  | 
55 | 0.579 µM | O=c1cc(-c2ccc(C(F)(F)F)cc2)[nH]c2ccccc12 | 0.0529 µM |  | 
56 | 0.675 µM | O=c1cc(-c2ccc(OC(F)(F)F)cc2)[nH]c2ccccc12 | 0.0479 µM |  | 
57 | > 1 µM | O=c1cc(-c2ccc(O)cc2)[nH]c2ccccc12 |  |  | 
58 | 0.513 µM | O=c1c(Cl)c(-c2ccc(OC(F)(F)F)cc2)[nH]c2ccccc12 | 0.253 µM |  | 
59 | 0.56 µM | COc1ccc(-c2[nH]c3ccccc3c(=O)c2Cl)cc1 | 1.67 µM |  | 
60 | 0.07 µM | Cc1c(-c2ccc(Cc3ccc(OC(F)(F)F)cc3)cc2)[nH]c2cc(F)c(Cl)cc2c1=O |  |  | 
61 | 0.038 µM | Cc1c(-c2ccc(Cc3ccc(OC(F)(F)F)cc3)cc2)[nH]c2cc(Cl)c(F)cc2c1=O |  |  | 
62 | 0.664 µM | COc1cccc2[nH]c(-c3ccc(Cc4ccc(OC(F)(F)F)cc4)cc3)c(C)c(=O)c12 |  |  | 
63 | 0.465 µM | COc1ccc2[nH]c(-c3ccc(Cc4ccc(OC(F)(F)F)cc4)cc3)c(C)c(=O)c2c1 |  |  | 
64 | 0.272 µM | COC(=O)c1ccc(Cc2ccc(-c3cc(=O)c4ccccc4[nH]3)cc2)cc1 | 0.019 µM |  | 
65 | 0.797 µM | O=c1c(-c2ccc(Oc3ccc(OC(F)(F)F)cc3)cc2)c[nH]c2ccccc12 |  |  | 
66 | 0.2 µM | O=c1c(CO)c(-c2ccc(Oc3ccc(OC(F)(F)F)cc3)cc2)[nH]c2cc(Cl)ccc12 |  |  | 
67 | > 1 µM | Cc1c(-c2ccc(Oc3ccc(OCCN4CCOCC4)cc3)cc2)[nH]c2ccccc2c1=O |  |  | 
68 | 0.719 µM | Cc1c(-c2ccc(Oc3cccc(OCCN4CCOCC4)c3)cc2)[nH]c2ccccc2c1=O |  |  | 
69 | 0.355 µM | Cc1c(-c2ccc(Cc3cccc(OCCN4CCOCC4)c3)cc2)[nH]c2ccccc2c1=O | 0.279 µM |  | 
